pEC50, pIC50: −log10 of the molar value.
What was measured:
[1] = Modulation of P-gp (unknown origin) transfected in human MDA435/LCC6MDR cells assessed as reversible of paclitaxel resistance measured as IC50 for paclitaxel at 1 uM after 5 days by CellTiter 96 Aqueous assay
[2] = Modulation of P-gp (unknown origin) transfected in human MDA435/LCC6MDR cells assessed as reversing paclitaxel resistance measured as cell survival after 5 days by MTS assay
[3] = Modulation of BCRP (unknown origin) transfected in human HEK293/R2 cells assessed as potentiation of topotecan-induced cytotoxicity measured as topotecan IC50 at 1 uM after 5 days by MTS assay
[4] = Modulation of MRP1 (unknown origin) transfected in human 2008/MRP1 cells assessed as potentiation of doxorubicin-induced cytotoxicity measured as doxorubicin IC50 at 1 uM after 5 days by MTS assay
[5] = Modulation of P-gp (unknown origin) transfected in human MDA435/LCC6MDR cells assessed as reversing vincristine resistance measured as cell survival after 5 days by MTS assay
[6] = Modulation of P-gp (unknown origin) transfected in human MDA435/LCC6MDR cells assessed as reversing vinblastine resistance measured as cell survival after 5 days by MTS assay
[7] = Modulation of P-gp (unknown origin) transfected in human MDA435/LCC6MDR cells assessed as reversing doxorubicin resistance measured as cell survival after 5 days by MTS assay
[8] = molecular target: ATP-dependent translocase ABCB1 (Homo sapiens, UniProt P08183); assay: Modulation of P-gp (unknown origin) transfected in human MDA435/LCC6MDR cells assessed as reversible of paclitaxel resistance measured as IC50 for paclitaxel at 10 uM after 5 days by CellTiter 96 Aqueous assay
ATP-dependent translocase ABCB1, sequence (P08183 whole entry): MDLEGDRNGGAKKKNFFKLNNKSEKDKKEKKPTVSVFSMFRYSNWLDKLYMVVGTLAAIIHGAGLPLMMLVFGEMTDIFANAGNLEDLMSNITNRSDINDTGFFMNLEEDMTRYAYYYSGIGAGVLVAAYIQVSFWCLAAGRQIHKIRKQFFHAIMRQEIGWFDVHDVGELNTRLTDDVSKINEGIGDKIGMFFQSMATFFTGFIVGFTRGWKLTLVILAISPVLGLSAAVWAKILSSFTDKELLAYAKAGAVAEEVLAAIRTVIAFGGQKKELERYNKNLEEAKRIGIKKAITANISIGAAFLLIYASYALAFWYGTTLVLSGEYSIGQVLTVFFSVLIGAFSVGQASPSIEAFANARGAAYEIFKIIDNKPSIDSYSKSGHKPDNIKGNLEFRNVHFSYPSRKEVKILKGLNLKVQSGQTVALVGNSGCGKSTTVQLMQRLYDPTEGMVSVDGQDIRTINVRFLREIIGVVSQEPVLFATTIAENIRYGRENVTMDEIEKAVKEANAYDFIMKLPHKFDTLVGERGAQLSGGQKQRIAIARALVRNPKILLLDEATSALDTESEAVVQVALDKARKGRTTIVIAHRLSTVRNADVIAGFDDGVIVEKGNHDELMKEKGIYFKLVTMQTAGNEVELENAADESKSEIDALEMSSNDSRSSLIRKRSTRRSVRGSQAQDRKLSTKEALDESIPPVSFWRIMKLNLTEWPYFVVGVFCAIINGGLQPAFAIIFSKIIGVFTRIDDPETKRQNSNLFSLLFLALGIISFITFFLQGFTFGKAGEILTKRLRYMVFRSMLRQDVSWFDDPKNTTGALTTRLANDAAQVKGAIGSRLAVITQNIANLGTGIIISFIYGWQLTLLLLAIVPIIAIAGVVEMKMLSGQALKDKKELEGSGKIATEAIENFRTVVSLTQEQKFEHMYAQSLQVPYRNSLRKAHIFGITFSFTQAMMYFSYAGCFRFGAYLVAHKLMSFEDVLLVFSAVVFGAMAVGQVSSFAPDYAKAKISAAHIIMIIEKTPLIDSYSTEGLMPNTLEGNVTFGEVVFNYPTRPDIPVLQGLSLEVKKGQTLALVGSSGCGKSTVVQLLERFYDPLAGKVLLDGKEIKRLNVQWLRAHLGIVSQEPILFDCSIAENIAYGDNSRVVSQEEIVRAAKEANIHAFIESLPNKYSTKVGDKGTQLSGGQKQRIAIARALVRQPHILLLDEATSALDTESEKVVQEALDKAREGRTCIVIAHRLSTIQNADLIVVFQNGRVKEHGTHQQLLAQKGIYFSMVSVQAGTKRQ
Method in brief: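 They were held 5 days at 37 °C and viability read by CellTiter 96 AQueous (MTS). […] RF = IC50 of PTX without modulator / IC50 with modulator.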

Compound	pIC50 [1]	also measured
COc1cc(OC)c2c(c1)O[C@H](c1cc(OC)c(OC)c(OC)c1)[C@@H](O)C2	6.87	
COc1ccc(C(=O)O[C@H]2Cc3c(OC)cc(OC)cc3O[C@@H]2c2cc(OC)c(OC)c(OC)c2)cc1	7.17	
COc1cc(OC)c2c(c1)O[C@H](c1cc(OC)c(OC)c(OC)c1)[C@@H](OC(=O)c1cc(OC)c(OC)c(OC)c1)C2=O	7.36	
COc1cc(OC)c2c(c1)O[C@H](c1cc(OC)c(OC)c(OC)c1)[C@@H](OC(C)=O)C2=O	6.97	
COc1ccc(C(=O)O[C@H]2C(=O)c3c(OC)cc(OC)cc3O[C@@H]2c2cc(OC)c(OC)c(OC)c2)cc1	7.32	
COc1cc(OC)c2c(c1)O[C@H](c1cc(OC)c(OC)c(OC)c1)[C@@H](OC(=O)c1ccc(OC)c(OC)c1)C2=O	7.43	
COc1cc(OC)c2c(c1)O[C@H](c1cc(OC)c(OC)c(OC)c1)[C@@H](OC(=O)c1ccc(F)c(NC(=O)c3ccc(OC)c(OC)c3)c1)C2		pEC50 [2]: 6.77; pEC50 [5]: 6.83; pEC50 [6]: 6.76; pEC50 [7]: 6.68; pIC50 [3]: 7.35; pIC50 [4]: 6.85
COc1cc(OC)c2c(c1)O[C@H](c1cc(OC)c(OC)c(OC)c1)[C@@H](OC(=O)c1ccc(F)c(NC(=O)c3cc(OC)c(OC)c(OC)c3)c1)C2		pEC50 [2]: 6.85; pEC50 [5]: 6.99; pEC50 [6]: 6.97; pEC50 [7]: 6.97; pIC50 [3]: 7.42; pIC50 [4]: 6.85
COc1cccc(C(=O)O[C@@H]2Cc3c(OC)cc(OC)cc3O[C@@H]2c2cc(OC)c(OC)c(OC)c2)c1	7.35	
COc1cc(OC)c2c(c1)O[C@H](c1cc(OC)c(OC)c(OC)c1)[C@@H](OC(=O)c1ccc(F)c(NC(=O)/C=C/c3cc(OC)c(OC)c(OC)c3)c1)C2		pEC50 [2]: 6.65
COc1cc(OC)c2c(c1)O[C@H](c1cc(OC)c(OC)c(OC)c1)[C@H](OC(=O)c1ccc(F)c(N(C)C)c1)C2	7.44	
COc1ccc(CC(=O)O[C@@H]2Cc3c(OC)cc(OC)cc3O[C@@H]2c2cc(OC)c(OC)c(OC)c2)cc1	7.47	
COc1cc(OC)c2c(c1)O[C@H](c1cc(OC)c(OC)c(OC)c1)[C@H](OC(=O)Cc1ccc(OC)c(OC)c1)C2	7.49	
CCOc1cc(C(=O)O[C@@H]2Cc3c(OC)cc(OC)cc3O[C@@H]2c2cc(OC)c(OC)c(OC)c2)cc(OCC)c1OCC	6.95	
COc1cc(OC)c2c(c1)O[C@H](c1cc(OC)c(OC)c(OC)c1)[C@@H](OC(=O)c1ccc(F)c(NC(=O)/C=C/c3cc(OC)c(OC)c(OC)c3)c1)C2=O	7.55	
COc1cc(OC)c2c(c1)O[C@H](c1cc(OC)c(OC)c(OC)c1)[C@H](OC(=O)c1cccc(F)c1)C2	7.01	
COc1cc(OC)c2c(c1)O[C@H](c1cc(OC)c(OC)c(OC)c1)[C@H](OC(=O)c1ccc(F)cc1)C2	7.28	
COc1ccc(C(=O)O[C@@H]2Cc3c(OC)cc(OC)cc3O[C@@H]2c2cc(OC)c(OC)c(OC)c2)cc1	6.83	
COc1cc(OC)c2c(c1)O[C@H](c1cc(OC)c(OC)c(OC)c1)[C@@H](OC(=O)c1ccc(F)c(NC(=O)c3cc(OC)c(OC)c(OC)c3)c1)C2=O	7.43	
C=CCOc1cc(C(=O)O[C@H]2C(=O)c3c(OC)cc(OC)cc3O[C@@H]2c2cc(OC)c(OC)c(OC)c2)cc(OCC=C)c1OCC=C	7.49	
COc1ccc(/C=C/C(=O)O[C@H]2C(=O)c3c(OC)cc(OC)cc3O[C@@H]2c2cc(OC)c(OC)c(OC)c2)cc1	7.39	
CC(=O)Oc1cc(OC(C)=O)c2c(c1)O[C@H](c1cc(OC(C)=O)c(OC(C)=O)c(OC(C)=O)c1)[C@H](OC(=O)c1cc(OC(C)=O)c(OC(C)=O)c(OC(C)=O)c1)C2	6.75	
COc1cc(OC)c2c(c1)O[C@H](c1cc(OC)c(OC)c(OC)c1)[C@H](OC(=O)/C=C/c1cc(OC)c(OC)c(OC)c1)C2		pIC50 [3]: 6.45; pIC50 [4]: 6.49
COc1ccc(CCC(=O)O[C@@H]2Cc3c(OC)cc(OC)cc3O[C@@H]2c2cc(OC)c(OC)c(OC)c2)cc1	7.40	
COc1ccc(/C=C/C(=O)O[C@@H]2Cc3c(OC)cc(OC)cc3O[C@@H]2c2cc(OC)c(OC)c(OC)c2)cc1	7.66	
O=C(O[C@@H]1Cc2c(O)cc(O)cc2O[C@@H]1c1cc(O)c(O)c(O)c1)c1cc(O)c(O)c(O)c1 [(-)-Epigallocatechin-3-o-gallate]	6.91	IC50 [8]: 123 nM

The next lines start with results.

pIC50 [1]	Compound	also measured
7.72	COc1ccc(/C=C/C(=O)O[C@H]2Cc3c(OC)cc(OC)cc3O[C@@H]2c2cc(OC)c(OC)c(OC)c2)cc1	
7.92	COc1cc(OC)c2c(c1)O[C@H](c1cc(OC)c(OC)c(OC)c1)[C@@H](OC(=O)c1ccc(OC)c(OC)c1)C2	
8.48	COc1cc(OC)c2c(c1)O[C@H](c1cc(OC)c(OC)c(OC)c1)[C@H](OC(=O)c1ccc(F)c(NC(=O)c3cc(OC)c(OC)c(OC)c3)c1)C2	pEC50 [2]: 6.67; pIC50 [3]: 6.68; pIC50 [4]: 6.38
7.85	COc1cc(OC)c2c(c1)O[C@H](c1cc(OC)c(OC)c(OC)c1)[C@H](OC(=O)c1ccc(F)c(NC(=O)c3ccc(F)c(NC(=O)c4ccc(OC)c(OC)c4)c3)c1)C2	
7.89	COc1cc(OC)c2c(c1)O[C@H](c1cc(OC)c(OC)c(OC)c1)[C@H](OC(=O)c1ccc(F)c(NC(=O)c3ccc(F)c(NC(=O)c4cc(OC)c(OC)c(OC)c4)c3)c1)C2	
8.18	COc1cc(OC)c2c(c1)O[C@H](c1cc(OC)c(OC)c(OC)c1)[C@@H](OC(=O)c1ccc(F)c(NC(=O)/C=C/c3ccc(OC)c(OC)c3)c1)C2	pEC50 [2]: 6.55
7.82	COc1cc(OC)c2c(c1)O[C@H](c1cc(OC)c(OC)c(OC)c1)[C@H](OC(=O)c1ccc(F)c(NC(C)=O)c1)C2	
7.92	C=CCOc1cc(C(=O)O[C@@H]2Cc3c(OC)cc(OC)cc3O[C@@H]2c2cc(OC)c(OC)c(OC)c2)cc(OCC=C)c1OCC=C	
8.03	COc1cc(OC)c2c(c1)O[C@H](c1cc(OC)c(OC)c(OC)c1)[C@@H](OC(=O)c1ccc(F)c(NC(=O)c3ccc(OC)c(OC)c3)c1)C2=O	
7.70	COc1cc(OC)c2c(c1)O[C@H](c1cc(OC)c(OC)c(OC)c1)[C@H](OC(=O)c1ccc(OC)c(OC)c1)C2	
8.21	COc1cc(OC)c2c(c1)O[C@H](c1cc(OC)c(OC)c(OC)c1)[C@H](OC(=O)c1ccc(F)c(NC(=O)/C=C/c3cc(OC)c(OC)c(OC)c3)c1)C2	
8.52	COc1cc(OC)c2c(c1)O[C@H](c1cc(OC)c(OC)c(OC)c1)[C@H](OC(=O)c1ccc(F)c(NC(=O)c3ccc(OC)c(OC)c3)c1)C2	pEC50 [2]: 6.80; pEC50 [5]: 6.74; pEC50 [6]: 6.71; pEC50 [7]: 6.86; pIC50 [3]: 6.75; pIC50 [4]: 6.36
7.72	COc1cc(OC)c2c(c1)O[C@H](c1cc(OC)c(OC)c(OC)c1)[C@H](OC(=O)CCc1ccc(OC)c(OC)c1)C2	
7.74	COc1cc(OC)c2c(c1)O[C@H](c1cc(OC)c(OC)c(OC)c1)[C@H](OC(=O)CCc1cc(OC)c(OC)c(OC)c1)C2	
8.06	COc1cc(OC)c2c(c1)O[C@H](c1cc(OC)c(OC)c(OC)c1)[C@H](OC(=O)/C=C/c1ccc(OC)c(OC)c1)C2	pEC50 [2]: 6.80; pEC50 [5]: 6.78; pEC50 [6]: 6.91; pEC50 [7]: 6.80

Source: BindingDB's records for doi:10.1021/acs.jmedchem.5b00085 (The Hong Kong Polytechnic University, 2015)
